Measurements as given in ChEMBL document CHEMBL1145341, “Synthesis and biological evaluation of bisindenoisoquinolines as topoisomerase I inhibitors” (2006).
The source made the active and inactive calls. The calls are words filed in the database; no cut-off is given here.

Key:
OVCAR-3 = experiment: Antiproliferative activity against human OVCAR-3 cell line; assay type: functional
[1] = biological target: T1, DNA topoisomerase 1 (Homo sapiens) (UniProt P11387); experiment: Inhibition of human recombinant Top1-mediated DNA cleavage upto 10 uM
T1 sequence (whole entry): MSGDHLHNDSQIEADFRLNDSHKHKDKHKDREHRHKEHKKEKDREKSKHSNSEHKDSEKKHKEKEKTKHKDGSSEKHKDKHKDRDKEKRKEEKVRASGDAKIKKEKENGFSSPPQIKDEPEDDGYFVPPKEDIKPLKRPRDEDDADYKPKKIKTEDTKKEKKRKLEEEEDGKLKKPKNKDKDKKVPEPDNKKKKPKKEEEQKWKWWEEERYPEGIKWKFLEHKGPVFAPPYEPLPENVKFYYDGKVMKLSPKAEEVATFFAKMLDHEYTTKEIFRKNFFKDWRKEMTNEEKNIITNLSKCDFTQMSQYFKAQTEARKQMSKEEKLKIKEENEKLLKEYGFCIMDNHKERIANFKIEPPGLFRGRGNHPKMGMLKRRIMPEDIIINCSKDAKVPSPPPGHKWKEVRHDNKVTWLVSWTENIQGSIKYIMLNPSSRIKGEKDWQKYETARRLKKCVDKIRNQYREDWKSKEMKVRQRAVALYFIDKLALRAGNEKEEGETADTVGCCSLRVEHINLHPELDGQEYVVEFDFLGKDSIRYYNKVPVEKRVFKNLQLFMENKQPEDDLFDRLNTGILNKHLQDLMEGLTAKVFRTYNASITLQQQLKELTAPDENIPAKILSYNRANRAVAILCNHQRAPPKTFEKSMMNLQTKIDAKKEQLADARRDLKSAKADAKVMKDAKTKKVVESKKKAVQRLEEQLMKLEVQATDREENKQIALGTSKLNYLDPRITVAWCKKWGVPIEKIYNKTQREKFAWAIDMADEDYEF
Method in brief: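 Baculovirus-purified human recombinant Top1. Substrate: 161 bp PvuII/HindIII fragment of pBluescript SK(-), 3′-end labeled with [α-32P]-dGTP by Klenow fill-in, about 50 000 dpm per reaction. Compounds up to 10 µM, 22 °C for 30 min; stopped with 0.5% SDS (final). Denaturing 16% polyacrylamide/7 M urea gels, phosphorimaging. Cleavage scored semiquantitatively (+ to ++++) against a reference indenoisoquinoline and 1 µM camptothecin.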

SN12C = experiment: Antiproliferative activity against human SN12C cell line; assay type: functional
HOP-62 = experiment: Antiproliferative activity against human HOP62 cell line; assay type: functional
MDA-MB-435 = experiment: Antiproliferative activity against human MDA-MB-435 cell line; assay type: functional
HCT-116 = experiment: Antiproliferative activity against human HCT116 cell line; assay type: functional
DU-145 = experiment: Antiproliferative activity against human DU145 cell line; assay type: functional
UACC-62 = experiment: Antiproliferative activity against human UACC62 cell line; assay type: functional
[2] = system: Panel (12 tumour cell lines); experiment: Net cell kill in ip dosed mouse implanted with 12 human tumor cell lines; assay type: functional, organism-based
SF-539 = experiment: Antiproliferative activity against human SF539 cell line; assay type: functional

Row | Structure (SMILES) | GI50 (OVCAR-3) [µM] | Activity [1] | GI50 (SN12C) [µM] | GI50 (HOP-62) [µM] | GI50 (MDA-MB-435) [µM] | GI50 (HCT-116) [µM] | GI50 (DU-145) [µM] | GI50 (UACC-62) [µM] | Activity [2] | GI50 (SF-539) [µM]
1 | O=C1c2ccccc2-c2c1c1ccccc1c(=O)n2CCCNCCNCCCn1c2c(c3ccccc3c1=O)C(=O)c1ccccc1-2 | 1.02 | Active | < 0.01 | < 0.01 | 0.933 | < 0.01 | < 0.01 | 0.052 |  | 
2 | O=C1c2ccccc2-c2c1c1ccccc1c(=O)n2CCNCCCNCCn1c2c(c3ccccc3c1=O)C(=O)c1ccccc1-2 | 0.093 | Active | < 0.005 | 0.339 | 0.024 | < 0.005 | 0.079 | 0.182 | inactive | 0.155
3 | CN(CCCn1c2c(c3ccccc3c1=O)C(=O)c1ccccc1-2)CCCn1c2c(c3ccccc3c1=O)C(=O)c1ccccc1-2 | 1.2 |  | 0.589 |  | 1.55 |  |  | 2 |  | 1.12
4 | CC(=O)O[C@H]1C(=O)[C@@]2(C)[C@H]([C@H](OC(=O)c3ccccc3)[C@]3(O)C[C@H](OC(=O)[C@H](O)[C@@H](NC(=O)c4ccccc4)c4ccccc4)C(C)=C1C3(C)C)[C@]1(OC(C)=O)CO[C@@H]1C[C@@H]2O |  |  |  |  |  |  |  |  | Active | 
5 | NCCCn1c2c(c3ccccc3c1=O)C(=O)c1ccccc1-2 | 1.38 |  | 0.16 | 0.2 | 0.78 | 0.18 | 0.22 | 0.26 |  | 0.25
6 | O=C1c2ccccc2-c2c1c1ccccc1c(=O)n2CCNCCNCCn1c2c(c3ccccc3c1=O)C(=O)c1ccccc1-2 | 1.66 |  | 0.178 | 0.032 | 1.66 | 0.029 | 0.182 | 0.331 |  | 
7 | COc1cc2c3c(n(CCCNCCCNCCCn4c5c(c6cc(OC)c(OC)cc6c4=O)C(=O)c4ccccc4-5)c(=O)c2cc1OC)-c1ccccc1C3=O | 9.55 |  | 0.24 | 1.51 | 3.98 | 0.331 | 19.5 | 4.27 |  | 4.17
8 | COc1cc2c3c(n(CCCNCCCNCCCN)c(=O)c2cc1OC)-c1cc2c(cc1C3=O)OCO2 | 0.88 |  | 33 |  | 68 | 43 | > 100 | 44 |  | > 100
9 | O=C1c2ccccc2-c2c1c1ccccc1c(=O)n2CCCNCCCNCCCn1c2c(c3ccccc3c1=O)C(=O)c1ccccc1-2 | 0.074 | Active | < 0.01 | < 0.01 | 0.107 | < 0.01 |  | 0.042 | inactive | 0.011
10 | O=C1c2ccccc2-c2c1c1ccccc1c(=O)n2CCCCNCCCn1c2c(c3ccccc3c1=O)C(=O)c1ccccc1-2 | 0.372 |  | 0.132 | 0.028 | 0.562 | 0.056 | 0.288 | 0.513 |  | 
11 | O=C1c2ccccc2-c2c1c1ccccc1c(=O)n2CCCN1CCN(CCCn2c3c(c4ccccc4c2=O)C(=O)c2ccccc2-3)CC1 | > 100 |  | 15.5 | 12.9 | > 100 | 35.5 | 24 | > 100 |  | > 100
12 | CC[C@@]1(O)C(=O)OCc2c1cc1n(c2=O)Cc2cc3ccccc3nc2-1 [CAMPTOTHECIN] |  |  | 0.02 | 0.01 | 0.04 | 0.03 | 0.01 | 0.01 |  | 0.01
13 | CC(C)(C)OC(=O)N(CCCN(CCn1c2c(c3ccccc3c1=O)C(=O)c1ccccc1-2)C(=O)OC(C)(C)C)CCn1c2c(c3ccccc3c1=O)C(=O)c1ccccc1-2 | 21.4 |  | > 50.1 | 22.4 | > 50.1 | 22.9 | > 50.1 | > 50.1 |  | > 50.1
14 | O=C1c2ccccc2-c2c1c1ccccc1c(=O)n2CCNCCNCCNCCNCCn1c2c(c3ccccc3c1=O)C(=O)c1ccccc1-2 | 0.032 |  |  | 0.977 | 0.126 | 0.2 | 0.085 |  |  | 0.012
15 | O=C1c2ccccc2-c2c1c1ccccc1c(=O)n2CCNCCn1c2c(c3ccccc3c1=O)C(=O)c1ccccc1-2 | > 25.1 |  | > 25.1 | > 25.1 | > 25.1 | > 25.1 | > 25.1 | > 25.1 |  | > 25.1
16 | CC(C)(C)OC(=O)N(CCCCN(CCCn1c2c(c3ccccc3c1=O)C(=O)c1ccccc1-2)C(=O)OC(C)(C)C)CCCn1c2c(c3ccccc3c1=O)C(=O)c1ccccc1-2 | 69.2 |  | 36.3 | 11 | 69.2 | 1.91 | 47.9 | 93.3 |  | 8.13
17 | O=C1c2ccccc2-c2c1c1ccccc1c(=O)n2CCCNCCn1c2c(c3ccccc3c1=O)C(=O)c1ccccc1-2 | 8.91 |  | 11 | 0.977 | 2.24 | 1.05 | 1.91 | 5.01 |  | 14.5
18 | CC(C)(C)OC(=O)N(CCCn1c2c(c3ccccc3c1=O)C(=O)c1ccccc1-2)CCN(CCCn1c2c(c3ccccc3c1=O)C(=O)c1ccccc1-2)C(=O)OC(C)(C)C | 13.2 |  | 39.8 | 20 | > 50.1 | 14.1 | > 50.1 | 45.7 |  | > 50.1
19 | O=C1c2ccccc2-c2c1c1ccccc1c(=O)n2CCCNCCCn1c2c(c3ccccc3c1=O)C(=O)c1ccccc1-2 | 2.95 |  | 1.55 | 0.794 | 8.91 | 0.55 | 1 | 6.61 |  | 3.63
20 | COc1cc2c3c(n(CCNCCCNCCn4c5c(c6cc(OC)c(OC)cc6c4=O)C(=O)c4ccccc4-5)c(=O)c2cc1OC)-c1ccccc1C3=O | 0.269 |  | 0.028 | 0.068 | 0.813 | 0.045 | 0.209 | 1.23 |  | 0.17
